# Assay results from different studies.
# Protocols differ between the studies behind these lines.
# Target: D(2) dopamine receptor (DRD2, Homo sapiens, UniProt P14416)
# Tested at: 10 µM
Structure (SMILES),observed,action,technique,inhibition [%]
COc1ccccc1N1CCN(CCCCN2C(=O)C3CCCCN3C2=O)CC1 (centres unmarked),enzyme activity,inhibitor,,72.6
C[C@@H](c1cccc(C#N)c1)n1cc(Cl)cc(C(N)=O)c1=N,ligand displacement,,,-3.06
Cc1ncccc1OC[C@@H]1CN(CCN2CCc3ccccc32)CCO1,ligand displacement,,radioligand,15.2
O=C(c1ccc(F)cc1)N1CC(COc2ccc(Br)cc2)(C(=O)O)C1,cell-free assay,,,-29.4
O=C(CN1CCO[C@@H](COc2cccnc2)C1)N1CCc2ccccc21,ligand displacement,,radioligand,5.5
Cc1c(Cl)cccc1-c1ccc(CNCC(O)c2ccccc2)o1 (centres unmarked),enzyme activity,inhibitor,,46.8
CCC(F)(F)c1cc(N2CCC(S(C)(=O)=O)CC2)nc2sc(C(N)=O)c(N)c12,ligand displacement,,,69.8
Cc1ccccc1N1CCN(CC(O)COc2ccc(C(=O)c3ccccc3)cc2)CC1 (centres unmarked),enzyme activity,inhibitor,,49.2
c1ccc(OC[C@@H]2CN(CCN3CCc4ccccc43)CCO2)cc1,ligand displacement,,radioligand,92.8
COc1ccc(CCN2C(=O)CC(N3CCN(c4ccc(Cl)cc4)CC3)C2=O)cc1OC (centres unmarked),enzyme activity,inhibitor,,11.9
Cc1noc([C@H]2C[C@@H](c3ccc(C(F)(F)F)cc3)CN(C(=O)N3CCS(=O)(=O)C3)C2)n1,ligand displacement,,,-0.15
Clc1cccc(OC[C@H]2CN(CCN3CCc4ccccc43)CCO2)c1,ligand displacement,,radioligand,63.1
CCN(CC)c1ccc(C2Nc3ccc(C(=O)c4ccccc4)cc3NC3=C2C(=O)CC(C)(C)C3)cc1 (centres unmarked),ligand displacement,,radioligand,99
COc1ccc(S(N)(=O)=O)cc1C(=O)NCCCN1CCN(c2ccccc2C)CC1,enzyme activity,inhibitor,,45.1
CN(C)CC#Cc1ccc(OCCCc2sc(N3CCc4cccc(C(=O)Nc5nc6ccccc6s5)c4C3)nc2C(=O)O)c(F)c1,ligand displacement,,,31.5
CCCNc1nc2ccccc2n1Cc1ccc(Cl)cc1,ligand displacement,,,1.09
COc1ccc2c(c1)C(=O)N(CCN1CCN(c3ccccc3OC)CC1)C2,ligand displacement,,radioligand,66.6
CCn1c2ccccc2c2cc(CNCCCN3CCOCC3)ccc21,enzyme activity,inhibitor,,21.9
CN(C)c1ncnc(-c2ccc3nc(Nc4cc(CN5CCN(C(=O)CC(F)(F)F)CC5)ccn4)[nH]c3c2)c1Cl,ligand displacement,,,10.6
COc1cccc(OC[C@@H]2CN(CC(=O)N3CCc4ccccc43)CCO2)c1,ligand displacement,,radioligand,9.5
